Data set [1] is described as follows: In vivo antimalarial activity against Plasmodium berghei in mice (Mus musculus) after 6 days. It is filed as functional. To be noted: 144 h. The method in brief: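 Male or female CD-1 mice (4-5 weeks, 20-25 g) infected ip on day 0 with 5 × 10⁴ P. berghei KBG-173 parasitized erythrocytes. Oral doses in 0.5% hydroxyethylcellulose/0.1% Tween-80, given bid 6 h apart on days 3, 4 and 5, computed as free base. Giemsa-stained tail-blood smears on day 6 give % infected RBC. ED90 is the dose reducing parasitemia to 10% of untreated infected controls.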

The species entered for data set [2] is Mus musculus. As to the kind of experiment: Dose required for 100%, 31 day survival of Plasmodium berghei inoculated mice (Mus musculus). The class given is ADME, organism-based. The conditions noted are these: in vivo, 744 h. The method in brief:
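Same mouse P. berghei KBG-173 model, with ip infection on day 0 and oral bid treatment on days 3, 4 and 5. The experiment runs 31 days. The complete survival dose is the dose at which all animals are alive on day 31.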

Data set [3] is filed under the species Mus musculus. As to the kind of experiment: Dose needed to increase the 100% survival of treated animals (mouse), to twice the number of days. To be noted: in vivo. The class given is ADME, organism-based.
The test system of data set [4] is Plasmodium falciparum. Kind of data set: In vitro antimalarial activity against Plasmodium falciparum W2. The class given is functional, organism-based. The method, boiled down:
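Chloroquine-, quinine-, sulfadoxine- and pyrimethamine-resistant Indochina W-2 clone tested in a semiautomated microdilution assay. Graded drug concentrations incubated 66 h in medium with physiological folic acid. Read-out is inhibition of radiolabeled hypoxanthine incorporation.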

For data set [5], the system named is Plasmodium falciparum. Kind of data set: In vitro antimalarial activity against Plasmodium falciparum K1. It is filed as functional. The method, boiled down:
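K1 parasites synchronized with 5% sorbitol. Drugs in methanol or DMSO, 2-fold serially diluted. Cultures at 2% hematocrit and 0.5% parasitemia (>95% rings) in 10% human serum under 5% O₂/5% CO₂/90% N₂ at 37.5 °C for 24-30 h. Romanowsky-stained thick films scored. MIC is the lowest concentration preventing >90% maturation to normal schizonts.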

The structures appear in SMILES notation. Converted amounts (≈) assume the structure as drawn.

For `CC(C)/N=C(N)/N=C(\N)NOCCCOc1cccc2ccccc12.Cl`, the ED90 in data set [1] was more than 256 mg/kg. Also, in data set [2], the Dose worked out at 495 mg/kg. This compound displayed an ED in data set [3] of 185 mg/kg.

In data set [1], `CC(C)/N=C(N)/N=C(\N)NOCCCOc1cc(F)cc(F)c1F.Cl` had an ED90 of 74 mg/kg. For the same compound, the Dose in data set [2] was 180 mg/kg. Further, the ED in data set [3] stood at 107 mg/kg.

In the case of `CC1(C)N=C(N)N=C(N)N1OCCCOc1ccc([N+](=O)[O-])cc1.Cl`, in data set [4], half-maximal inhibition (IC50) required 0.0299 ng/mL. In addition, the 90% effect level in data set [5] (IC90) was put at 0.32 ng/mL.

Compound `CC(C)/N=C(N)/N=C(\N)NOCCCSc1cc(Cl)ccc1Cl` returned an ED90 in data set [1] of less than 128 mg/kg. Further, in data set [3], the ED is more than 128 mg/kg.

In data set [1], `CCc1ccc(OCCCO/N=C(N)/N=C(\N)NC(C)C)cc1.Cl` gave an ED90 of 96 mg/kg. Further, the Dose in data set [2] came out at 505 mg/kg. This compound also displayed an ED in data set [3] of 158 mg/kg.

On to `Cc1cccc(OCCCON2C(N)=NC(N)=NC2(C)C)c1.Cl`, for which it took 0.0416 ng/mL to reach half-maximal inhibition in data set [4] (IC50). Further, the 90% effect level in data set [5] (IC90) was put at 0.37 ng/mL.

With `CC1(C)N=C(N)N=C(N)N1OCCCOc1ccc2ccccc2c1.Cl`, the midpoint of inhibition in data set [4], the IC50, lay at 0.0333 ng/mL. Moreover, it took 1.56 ng/mL to reach the 90% level in data set [5] (IC90).

Consider `CC1(C)N=C(N)N=C(N)N1OCCCOc1cc(F)c(F)cc1F.Cl`, for which 0.032 ng/mL corresponded to half-maximal inhibition in data set [4] (IC50). For the same compound, the IC90 (usually the point of the concentration-response curve where the effect stands at 90%) in data set [5] is 0.94 ng/mL.

`Cc1ccc(OCCCON/C(N)=N/C(N)=N/C(C)C)c(C)c1.Cl`: the ED90 in data set [1] was determined as 120 mg/kg. Further, the Dose in data set [2] turned out to be 235 mg/kg. In data set [3], this compound yielded an ED of 170 mg/kg.

Take `N=C(NOCCCOc1cc(Cl)c(Cl)cc1Cl)NC(=N)NC1CCCCC1`: the ED90 in data set [1] was more than 256 mg/kg. This compound also showed a Dose in data set [2] of 470 mg/kg. Besides, in data set [3], the ED worked out at 275 mg/kg.

As to `CC1(C)N=C(N)N=C(N)N1OCCCOc1ccc(F)cc1F.Cl`, the IC50 – broadly, the midpoint of a concentration-inhibition curve – in data set [4] was 0.0285 ng/mL. In data set [5], this compound returned a concentration for an effect of 90% (IC90) of 0.42 ng/mL.

In the case of `COc1ccc(OCCCO/N=C(N)/N=C(\N)NC(C)C)cc1.Cl`, the ED90 in data set [1] is more than 128 mg/kg. For the same compound, the ED in data set [3] is more than 128 mg/kg.

In data set [1], `CC(C)/N=C(N)/N=C(\N)NOCCCOc1ccccc1.Cl` yielded an ED90 of 124 mg/kg. In data set [2], this compound registered a Dose of 540 mg/kg. Moreover, in data set [3], the ED came out at 165 mg/kg.

With `CC1(C)N=C(N)N=C(N)N1OCCc1cccc(C(F)(F)F)c1.Cl`, in data set [4], inhibition was half-maximal at 0.184 ng/mL (IC50). This compound also yielded a concentration for an effect of 90% (IC90) in data set [5] of 40 ng/mL.

For `Cc1ccc(SCCCON/C(N)=N/C(N)=N/C(C)C)cc1.Cl`, the ED90 in data set [1] is 92 mg/kg. For the same compound, the Dose in data set [2] was 265 mg/kg. This compound had an ED in data set [3] of 117 mg/kg.

As to `N=C1N=C(N)NC2(CCCCC2)N1OCCCOc1cc(Cl)c(Cl)cc1Cl`, half-maximal inhibition in data set [4] (IC50) required 0.113 ng/mL (≈ 0.26 nM). This compound came in with a 90% effect concentration (IC90) in data set [5] of 66.7 ng/mL (≈ 153 nM).

`CC1(C)NC(N)=NC(=N)N1OCCCOc1ccc(Cl)cc1Cl` had an IC50 in data set [4] of 0.0379 ng/mL (≈ 0.105 nM). Besides, in data set [5], the 90% effect level (IC90) was put at 1.67 ng/mL (≈ 4.64 nM).

In the case of `CC1(C)N=C(N)N=C(N)N1OCCCSc1ccc(F)cc1.Cl`, the half-inhibitory concentration (IC50) in data set [4] was 0.0222 ng/mL. Moreover, in data set [5], the 90% effect level (IC90) was put at 1.25 ng/mL.

Take `Cc1ccc(OCCCON/C(N)=N/C(N)=N/C(C)C)cc1C.Cl`: the ED90 in data set [1] is more than 128 mg/kg. For the same compound, the ED in data set [3] was more than 128 mg/kg.

On to `CC(C)NC(=N)NC(=N)NOCCCOc1cc(Cl)c(Cl)cc1Cl`, for which, in data set [1], the ED90 is less than 16 mg/kg. For the same compound, the Dose in data set [2] came out at 76 mg/kg. This compound registered an ED in data set [3] of 30 mg/kg.

`CC1(C)N=C(N)N=C(N)N1OCCCOc1ccc(Cl)cc1` came in with an IC90 in data set [5] of 0.63 ng/mL (≈ 1.93 nM).

In data set [4], `COc1cc(OCCCON2C(N)=NC(N)=NC2(C)C)cc(OC)c1OC.Cl` had a 50% inhibitory concentration (IC50) of 0.211 ng/mL. Moreover, it took 1.25 ng/mL to reach the 90% level in data set [5] (IC90).

As for `CC1(C)N=C(N)N=C(N)N1c1ccc(Cl)cc1` [CYCLOGUANIL], in data set [4], the IC50 was more than 0.5 ng/mL. Also, it took 152 ng/mL (≈ 604 nM) to reach the 90% level in data set [5] (IC90).

In turn, `CC1(C)N=C(N)N=C(N)N1OCCCOc1ccc(F)cc1.Cl` gave a concentration for an effect of 90% (IC90) in data set [5] of 0.63 ng/mL.

Take `CC(C)/N=C(N)/N=C(\N)NOCCCSc1ccc(F)cc1.Cl`: the ED90 in data set [1] is 70 mg/kg. In addition, the Dose in data set [2] amounted to 183 mg/kg. Further, in data set [3], the ED came out at 109 mg/kg.

For `CC(C)/N=C(N)/N=C(\N)NOCc1ccc(Cl)c(Cl)c1`, the ED90 in data set [1] was less than 8 mg/kg. Moreover, the Dose in data set [2] came out at 32 mg/kg. The ED in data set [3] is 22 mg/kg.

On to `Cc1cc(OCCCON/C(N)=N/C(N)=N/C(C)C)ccc1C(C)C.Cl`, for which, in data set [1], the ED90 is less than 128 mg/kg. Moreover, the ED in data set [3] was determined as 128 mg/kg.

Regarding `Cc1cccc(OCCCON/C(N)=N/C(N)=N/C(C)C)c1.Cl`, the ED90 in data set [1] is more than 128 mg/kg. Moreover, the ED in data set [3] is more than 128 mg/kg.
